Measured values as given in ChEMBL document CHEMBL1154933, “2-Aminothiadiazole inhibitors of AKT1 as potential cancer therapeutics” (Bioorg Med Chem Lett, 2010).
Activity calls are given as the source filed them. No cut-off for these calls is given here.

Experiments:
[1] = target: T1, RAC-alpha serine/threonine-protein kinase (Homo sapiens, UniProt P31749); test: Inhibition of AKT1 after 10 mins by [gamma33]ATP assay
[2] = Inhibition of PKA
[3] = target: Cyclin-dependent kinase 2 (Homo sapiens, UniProt P24941); test: Inhibition of CDK2
[4] = Selectivity ratio of IC50 for CDK2 to IC50 for AKT1
[5] = target: T1, RAC-alpha serine/threonine-protein kinase; test: Inhibition of human AKT1 in human U87MG cells assessed as PRAS40 phosphorylation after 1 hr by ELISA; format: cell-based, U-87MG ATCC
Summary of the method: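 U87MG cells in 5% FBS medium were incubated with threefold serial dilutions of inhibitor for 1 h at 37 °C, then lysed. Phospho-PRAS40 (Thr246) was quantified by ELISA and normalized to total PRAS40. Mean ± SD where n ≥ 3.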

[6] = target: T1, RAC-alpha serine/threonine-protein kinase; test: Inhibition of human AKT1 in human MDA-MB-468 cells assessed as phosphorylation-mediated nuclear translocation of GFP-tagged FKHRL1 by fluorescence microscopy; format: cell-based
Summary of the method: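 MDA-MB-468 cells stably expressing GFP-tagged FKHRL1 were treated with threefold serial dilutions of compound. Nuclear translocation of the fusion protein was scored by fluorescence microscopy. Mean ± SD where n ≥ 3, some values from a single run.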

[7] = Cytotoxicity against human U87MG cells after 3 days by alamar blue staining; format: functional, cell-based, U-87MG ATCC; details: U-87 MG, 72 h
Summary of the method: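 U-87 glioblastoma cells seeded at 6000 cells/well and exposed to compound over a concentration series for 3 days. Viability read by alamarBlue staining, run in triplicate, and EC50 derived.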

[8] = Clearance in Sprague-Dawley rat at 2 mg/kg, iv; format: ADME, organism-based; design: dose 2 mg/kg, route intravenous; details: in vivo
Summary of the method: (§1)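 Male Sprague-Dawley rats, n = 3, given a single iv dose in 100% DMSO, at 1 mg/kg or 2 mg/kg depending on compound. Clearance, half-life and steady-state volume of distribution were taken from plasma exposure after the iv dose.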

[9] = Half life in Sprague-Dawley rat at 2 mg/kg, iv; format: ADME, organism-based; design: dose 2 mg/kg, route intravenous; details: in vivo; summary of the method: as §1
[10] = Volume of distribution at steady state in Sprague-Dawley rat at 2 mg/kg, iv; format: ADME, organism-based; design: dose 2 mg/kg, route intravenous; details: in vivo, read-out: Vdss; summary of the method: as §1
[11] = Cmax in Sprague-Dawley rat at 10 mg/kg, po; format: ADME, organism-based; design: dose 10 mg/kg, route oral; details: in vivo
Summary of the method: (§2)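 Male Sprague-Dawley rats, n = 3, dosed orally at 10 mg/kg in 25% PEG 400/[…]. Cmax was taken from the oral exposure. Bioavailability was derived against the separate iv arm, which was 2 mg/kg in 100% DMSO.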

[12] = Oral bioavailability in Sprague-Dawley rat at 10 mg/kg; format: ADME, organism-based; details: in vivo; summary of the method: as §2
[13] = system: Mus musculus; test: Inhibition of HGF-stimulated AKT signaling pathway in BALB/c mouse liver assessed as reduction in phosphorylated FKHRL1 level ip dosed 1 hr before HGF challenge and measured after 5 mins by Western blot analysis; format: functional, organism-based
[14] = system: Mus musculus; test: Inhibition of HGF-stimulated AKT signaling pathway in BALB/c mouse liver assessed as reduction in phosphorylated FKHRL1 level at 30 mg/kg, ip dosed up to 6 hrs before HGF challenge and measured after 5 mins by Western blot analysis; format: functional, organism-based; design: dose 30 mg/kg
[15] = target: T2, Serine/threonine-protein kinase Sgk1 (Homo sapiens, UniProt O00141); test: Inhibition of SGK1
T2 sequence (O00141 whole entry): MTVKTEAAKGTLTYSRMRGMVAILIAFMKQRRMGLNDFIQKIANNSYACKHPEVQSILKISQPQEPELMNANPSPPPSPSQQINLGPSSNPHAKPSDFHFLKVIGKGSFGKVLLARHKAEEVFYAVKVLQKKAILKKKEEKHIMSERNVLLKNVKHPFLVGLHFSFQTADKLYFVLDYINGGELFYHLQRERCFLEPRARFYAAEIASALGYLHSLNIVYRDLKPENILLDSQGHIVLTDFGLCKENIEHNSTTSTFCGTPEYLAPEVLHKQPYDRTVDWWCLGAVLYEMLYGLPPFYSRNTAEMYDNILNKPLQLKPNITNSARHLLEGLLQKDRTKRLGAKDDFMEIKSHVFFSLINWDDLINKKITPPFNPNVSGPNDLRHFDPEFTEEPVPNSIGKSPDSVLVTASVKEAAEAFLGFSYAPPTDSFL

[16] = Clearance in Sprague-Dawley rat at 1 mg/kg, iv; format: ADME, organism-based; design: dose 1 mg/kg, route intravenous; details: in vivo; summary of the method: as §1
[17] = Half life in Sprague-Dawley rat at 1 mg/kg, iv; format: ADME, organism-based; design: dose 1 mg/kg, route intravenous; details: in vivo; summary of the method: as §1
[18] = Volume of distribution at steady state in Sprague-Dawley rat at 1 mg/kg, iv; format: ADME, organism-based; design: dose 1 mg/kg, route intravenous; details: in vivo, read-out: Vdss; summary of the method: as §1

T1 sequence (P31749 whole entry): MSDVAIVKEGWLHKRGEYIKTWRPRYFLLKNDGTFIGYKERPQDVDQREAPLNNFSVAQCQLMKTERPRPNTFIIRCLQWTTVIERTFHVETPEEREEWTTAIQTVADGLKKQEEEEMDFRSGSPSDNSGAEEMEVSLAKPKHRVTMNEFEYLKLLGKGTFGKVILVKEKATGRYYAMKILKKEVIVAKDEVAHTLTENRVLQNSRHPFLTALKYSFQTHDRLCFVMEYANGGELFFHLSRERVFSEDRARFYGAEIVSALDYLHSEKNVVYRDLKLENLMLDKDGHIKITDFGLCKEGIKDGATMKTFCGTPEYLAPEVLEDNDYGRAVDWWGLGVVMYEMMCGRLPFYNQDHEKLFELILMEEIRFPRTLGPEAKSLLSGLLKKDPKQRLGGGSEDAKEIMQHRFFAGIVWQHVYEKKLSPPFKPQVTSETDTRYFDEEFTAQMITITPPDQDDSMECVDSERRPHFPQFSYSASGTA

Row | Structure (SMILES) | IC50 [1] | IC50 [2] | IC50 [3] | other results
1 | N[C@H](CNc1nnc(-c2ccc3cnccc3c2)s1)Cc1ccc(C(F)(F)F)cc1 | 3 nM | 8 nM | 53 nM | Ratio IC50 [4]: 20; IC50 [5]: 247 nM; IC50 [6]: 695 nM; EC50 [7]: 380 nM; clearance [8]: 25 mL/min/kg; half-life [9]: 3.8 h; Vd [10]: 3.8 L/kg; Cmax [11]: 430 ng/mL; bioavailability [12]: 20%; inhibition [13]: Dose-dependent effect; inhibition [14]: Active; IC50 [15]: 2200 nM
2 | Cc1n[nH]c2ccc(-c3nnc(NC[C@@H](N)Cc4ccccc4C(F)(F)F)s3)cc12 | 491 nM | 247 nM | 198 nM | –
3 | Cc1n[nH]c2ccc(-c3nnc(NC[C@@H](N)Cc4ccccc4Cl)s3)cc12 | 47 nM | 106 nM | 57 nM | –
4 | Cc1n[nH]c2ccc(-c3nnc(NC[C@@H](N)Cc4ccc(Cl)cc4Cl)s3)cc12 | 18 nM | 43 nM | 70 nM | –
5 | CCc1n[nH]c2ccc(-c3nnc(NC[C@@H](N)Cc4ccccc4)s3)cc12 | 370 nM | – | – | –
6 | Cc1n[nH]c2ccc(-c3nnc(NC[C@H](N)Cc4ccccc4)s3)cc12 | > 2200 nM | – | – | –
7 | Cc1n[nH]c2ccc(-c3nnc(NC[C@@H](N)Cc4cccc(Cl)c4)s3)cc12 | 19 nM | 15 nM | 17 nM | –
8 | Cc1n[nH]c2ccc(-c3nnc(NC[C@@H](N)Cc4ccc(F)c(F)c4)s3)cc12 | 14 nM | 27 nM | 19 nM | –
9 | Cc1n[nH]c2ccc(-c3nnc(NC[C@@H](N)Cc4ccc(Cl)cc4)s3)cc12 | 8.9 nM | 11 nM | 72 nM | –
10 | N[C@H](CNc1nnc(-c2ccc3[nH]nc(C4CC4)c3c2)s1)Cc1ccc(C(F)(F)F)cc1 | 181 nM | 237 nM | 135 nM | –
11 | Cc1n[nH]c2ccc(-c3nnc(NC[C@@H](N)Cc4ccccc4)s3)cc12 | 76 nM | 54 nM | 72 nM | –
12 | Cc1n[nH]c2ccc(-c3nnc(NC[C@@H](N)Cc4cccc(F)c4)s3)cc12 | 38 nM | 230 nM | – | –
13 | Cc1n[nH]c2ccc(-c3nnc(NC[C@@H](N)Cc4ccccc4F)s3)cc12 | 198 nM | 215 nM | 104 nM | –

Further lines, with some results ahead:

Row | IC50 [1] | IC50 [2] | IC50 [3] | Structure (SMILES) | other results
14 | 6 nM | 108 nM | 24 nM | N[C@H](CNc1nnc(-c2ccc3[nH]ncc3c2)s1)Cc1ccc(C(F)(F)F)cc1 | Ratio IC50 [4]: 4; IC50 [5]: 444 nM; IC50 [6]: 154 nM; clearance [16]: 81.7 mL/min/kg; half-life [17]: 2.5 h; Vd [18]: 13.3 L/kg
15 | 368 nM | 373 nM | 74 nM | N[C@H](CNc1nnc(-c2ccc3[nH]ncc3c2)s1)Cc1ccc(F)cc1 | –
16 | 25 nM | 117 nM | – | N[C@H](CNc1nnc(-c2ccc3[nH]ncc3c2)s1)Cc1cccc(C(F)(F)F)c1 | –
17 | 5.5 nM | 13 nM | 17 nM | Cc1n[nH]c2ccc(-c3nnc(NC[C@@H](N)Cc4ccc(C(F)(F)F)cc4)s3)cc12 | IC50 [5]: 357 nM; IC50 [6]: 333 nM; clearance [16]: 46.7 mL/min/kg; half-life [17]: 4.1 h; Vd [18]: 13.7 L/kg
18 | 24 nM | 157 nM | 41 nM | N[C@H](CNc1nnc(-c2ccc3[nH]ncc3c2)s1)Cc1ccc(Cl)cc1 | –
19 | 413 nM | 368 nM | 79 nM | N[C@H](CNc1nnc(-c2ccc3[nH]nc(-c4ccccc4)c3c2)s1)Cc1cccc(C(F)(F)F)c1 | –
20 | 280 nM | 274 nM | 607 nM | Cc1cc2cc(-c3nnc(NC[C@@H](N)Cc4ccc(C(F)(F)F)cc4)s3)ccc2cn1 | –
21 | 40 nM | 158 nM | 323 nM | N[C@H](CNc1nnc(-c2ccc3[nH]ncc3c2)s1)Cc1ccc(Cl)cc1Cl | Ratio IC50 [4]: 8
22 | 6.1 nM | 6.5 nM | 35 nM | Cc1n[nH]c2ccc(-c3nnc(NC[C@@H](N)Cc4cccc(C(F)(F)F)c4)s3)cc12 | –
